Data: ChEMBL document CHEMBL2169868, “Flavone-based novel antidiabetic and antidyslipidemic agents” (J Med Chem, 2012)
Active and inactive are the calls of the source. The rule behind the calls is not given here.

Tests used:
Format in all cases: functional
Mus musculus [1] = experiment: Reduction in body weight in diabetic C57BL/KsJ db/db mouse model in hyperglycemia at 25 mg/kg, po qd for 10 days relative to untreated control; design: scale not given: the % may be the effect or the level left
How it was run: (§1)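 db/db mice (C57BL/KsJ, 12−18 weeks, 40−50 g, glucose 200−350 mg/dL), housed at 23 ± 2.0 °C on a 12 h light cycle. Oral dosing daily for 10 days. Blood glucose checked each morning through day 9. Body weight recorded daily from day 1 to day 10. Mean % change versus vehicle, 5 mice per group; Student t test.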

Mus musculus [2] = experiment: Antihyperglycemic activity in diabetic C57BL/KsJ db/db mouse model assessed as reduction in plasma insulin level in hyperglycemia at 25 mg/kg, po qd for 10 days; design: scale not given: the % may be the effect or the level left
How it was run: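 db/db mice dosed orally every day for 10 days. On day 11, retro-orbital blood was drawn and plasma insulin measured. Mean % change versus vehicle-treated control, 5 mice per group; Student t test.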

Mus musculus [3] = experiment: Antidyslipidemic activity in diabetic C57BL/KsJ db/db mouse model assessed as increase in plasma HDL-C/cholesterol ratio at 25 mg/kg, po qd for 10 days
How it was run: (§2)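 db/db mice (blood glucose 200−350, TG 170−250, cholesterol 170−250, HDL-C 32−40 mg/dL) dosed orally at 25 mg/kg daily for 10 days; retro-orbital blood taken on day 11 for plasma TG, cholesterol and HDL-C (and HDL-C/CHOL ratio); mean % change versus vehicle control, 5 mice per group; Student t test.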

Mus musculus [4] = experiment: Antidyslipidemic activity in diabetic C57BL/KsJ db/db mouse model assessed as reduction in plasma cholesterol level at 25 mg/kg, po qd for 10 days; design: scale not given: the % may be the effect or the level left; how it was run: as §2
Mus musculus [5] = experiment: Antidyslipidemic activity in diabetic C57BL/KsJ db/db mouse model assessed as increase in plasma HDL-cholesterol level at 25 mg/kg, po qd for 10 days; how it was run: as §2
Mus musculus [6] = experiment: Antidyslipidemic activity in diabetic C57BL/KsJ db/db mouse model assessed as reduction in plasma triglyceride level at 25 mg/kg, po qd for 10 days; design: scale not given: the % may be the effect or the level left; how it was run: as §2
Mus musculus [7] = experiment: Antihyperglycemic activity in diabetic C57BL/KsJ db/db mouse model assessed as improvement in glucose tolerance in hyperglycemia at 25 mg/kg, po qd for 10 days
How it was run: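 Male/female C57BL/KsJ db/db mice, 12−18 weeks, 40−50 g, selected for glucose 200−350 mg/dL. Oral dosing daily for 10 days. OGTT on day 10 after an overnight fast: compound at −30 min, then 3 g/kg oral glucose at 0 min. Glucose read at 30, 60, 90 and 120 min. AUC taken versus vehicle, 5 mice per group.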

Mus musculus [8] = experiment: Antihyperglycemic activity in diabetic C57BL/KsJ db/db mouse model assessed as reduction in hyperglycemia at 25 mg/kg, po qd for 10 days; design: scale not given: the % may be the effect or the level left; how it was run: as §1
Rattus norvegicus [9] = experiment: Antihyperlipidemic activity in Triton-induced dyslipidemic Wistar rat model assessed as reduction in phospholipid level at 100 mg/kg, po; design: scale not given: the % may be the effect or the level left
How it was run: (§3)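 Male Wistar rats, 8−10 weeks, about 160 g, fed normal pellet diet. Triton X-100 given at 400 mg/kg ip; compound given orally in 1% gum acacia. Retro-orbital blood taken 18 h after Triton and serum separated at 1500g for 10 min. TG and cholesterol measured by kit. Mean % change versus dyslipidemic control, 5 animals.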

Rattus norvegicus [10] = experiment: Antihyperlipidemic activity in Triton-induced dyslipidemic Wistar rat model assessed as reduction in cholesterol level at 100 mg/kg, po; design: scale not given: the % may be the effect or the level left; how it was run: as §3
Rattus norvegicus [11] = experiment: Antihyperlipidemic activity in Triton-induced dyslipidemic Wistar rat model assessed as reduction in triglyceride level at 100 mg/kg, po; design: scale not given: the % may be the effect or the level left; how it was run: as §3
Rattus norvegicus [12] = experiment: Antidiabetic activity in sucrose loaded Wistar rat model assessed as reduction in glucose levels at 100 mg/kg, po
Rattus norvegicus [13] = experiment: Antidiabetic activity in sucrose challenged streptozotocin-induced diabetic Sprague-Dawley rat model assessed as reduction in glucose levels at 100 mg/kg, po measured after 5 hrs; design: scale not given: the % may be the effect or the level left
Rattus norvegicus [14] = experiment: Antidiabetic activity in sucrose challenged streptozotocin-induced diabetic Sprague-Dawley rat model assessed as reduction in glucose levels at 100 mg/kg, po measured after 24 hrs; design: scale not given: the % may be the effect or the level left

With `CN(CCOc1ccc(CC2SC(=O)NC2=O)cc1)c1ccccn1` (configuration not stated) [ROSIGLITAZONE] the Activity (Mus musculus [1]) was -18.3%, the Activity (Mus musculus [2]) was 40.5% and the “Percent increase in HDL-C/cholesterol ratio vs vehicle” value (Mus musculus [3]) was 108.7. It also gave an Activity (Mus musculus [4]) of 32.6%, an Activity (Mus musculus [5]) of 6.98% and an Activity (Mus musculus [6]) of 24.5%. It also gave an Activity (Mus musculus [7]) of 49.5% and an Activity (Mus musculus [8]) of 54.3%.
Molecule `COc1cc(OC)cc(-c2cc(=O)c3ccc(OCC(O)CNC(C)(C)C)cc3o2)c1` (configuration not stated) has an Activity (Rattus norvegicus [9]) of 19%, an Activity (Rattus norvegicus [10]) of 21% and an Activity (Rattus norvegicus [11]) of 17%. The Activity (Rattus norvegicus [12]) was “inactive”, the Activity (Rattus norvegicus [13]) was 4.86% and the Activity (Rattus norvegicus [14]) was 2.36%.
Molecule `CC(C)(C)NCC(O)COc1ccc2oc(-c3ccc(OCc4ccccc4)c(OCc4ccccc4)c3)cc(=O)c2c1` (configuration not stated) has an Activity (Rattus norvegicus [9]) of 12%, an Activity (Rattus norvegicus [10]) of 21% and an Activity (Rattus norvegicus [11]) of 17%. It also gave an Activity (Rattus norvegicus [12]) of 21.8% and an Activity (Rattus norvegicus [14]) of 0.36%.
With `COc1cc(-c2cc(=O)c3ccc(OCC(O)CNC(C)C)cc3o2)cc(OC)c1OC` (configuration not stated) the Activity (Rattus norvegicus [9]) was 16%, the Activity (Rattus norvegicus [10]) was 18% and the Activity (Rattus norvegicus [11]) was 19%. It also gave an Activity (Rattus norvegicus [12]) of 20.7%.
For `CC(C)(C)NCC(O)COc1ccc2c(=O)cc(-c3cc(O)cc(O)c3)oc2c1` (configuration not stated), the Activity (Rattus norvegicus [9]) was 4%, the Activity (Rattus norvegicus [10]) was 17% and the Activity (Rattus norvegicus [11]) was 16%.
Work on `Cc1ccc(COc2cc(OCc3ccc(C)cc3)cc(-c3cc(=O)c4ccc(OCC(O)CN(C(C)C)C(C)C)cc4o3)c2)cc1` (configuration not stated) yielded an Activity (Rattus norvegicus [9]) of 4.67%, an Activity (Rattus norvegicus [10]) of 10.1% and an Activity (Rattus norvegicus [11]) of 12.1%. The Activity (Rattus norvegicus [12]) was 15.7%, the Activity (Rattus norvegicus [13]) was 12.2% and the Activity (Rattus norvegicus [14]) was “inactive”.
`CC(C)NCC(O)COc1ccc2c(=O)cc(-c3cc(OCc4ccccc4)cc(OCc4ccccc4)c3)oc2c1` (configuration not stated) gave an Activity (Rattus norvegicus [9]) of 8%, an Activity (Rattus norvegicus [10]) of 13% and an Activity (Rattus norvegicus [11]) of 11%. For the same molecule, the Activity (Rattus norvegicus [12]) was “inactive”, the Activity (Rattus norvegicus [13]) was 7.86% and the Activity (Rattus norvegicus [14]) was 2.23%.
In the case of `COc1ccc(-c2cc(=O)c3ccc(OCC(O)CNC(C)C)cc3o2)cc1OC` (configuration not stated), the Activity (Rattus norvegicus [12]) is reported as 23.9%, the Activity (Rattus norvegicus [13]) is reported as 13.8% and the Activity (Rattus norvegicus [14]) is reported as 6.83%.
Work on `CC(C)(C)NCC(O)COc1ccc2oc(-c3ccc(O)c(O)c3)cc(=O)c2c1` (configuration not stated) yielded an Activity (Rattus norvegicus [9]) of 23%, an Activity (Rattus norvegicus [10]) of 24% and an Activity (Rattus norvegicus [11]) of 25%. For the same molecule, the Activity (Rattus norvegicus [13]) was “inactive” and the Activity (Rattus norvegicus [14]) was “inactive”.
Molecule `Cc1ccccc1COc1cc(OCc2ccccc2C)cc(-c2cc(=O)c3ccc(OCC(O)CNC(C)(C)C)cc3o2)c1` (configuration not stated) has an Activity (Rattus norvegicus [9]) of 12.6%, an Activity (Rattus norvegicus [10]) of 22.3% and an Activity (Rattus norvegicus [11]) of 28.2%. For the same molecule, the Activity (Rattus norvegicus [12]) was 39.1%, the Activity (Rattus norvegicus [13]) was 23.2% and the Activity (Rattus norvegicus [14]) was 17.2%.
`CC(C)(C)NCC(O)COc1ccc2c(=O)cc(-c3cc(OCc4cc(Cl)cc(Cl)c4)cc(OCc4cc(Cl)cc(Cl)c4)c3)oc2c1` (configuration not stated) showed an Activity (Rattus norvegicus [9]) of 12.2%, an Activity (Rattus norvegicus [10]) of 8.93% and an Activity (Rattus norvegicus [11]) of 11.3%. For the same molecule, the Activity (Rattus norvegicus [12]) was 25.9%, the Activity (Rattus norvegicus [13]) was 14.2% and the Activity (Rattus norvegicus [14]) was “inactive”.
Work on `Cc1ccc(COc2cc(OCc3ccc(C)cc3)cc(-c3cc(=O)c4ccc(OCC(O)CNC(C)(C)C)cc4o3)c2)cc1` (configuration not stated) yielded an Activity (Rattus norvegicus [9]) of 16.2%, an Activity (Rattus norvegicus [10]) of 11.2% and an Activity (Rattus norvegicus [11]) of 12.8%. For the same molecule, the Activity (Rattus norvegicus [12]) was 13.6%.
`O=c1cc(-c2cc(OCc3ccccc3)cc(OCc3ccccc3)c2)oc2cc(OCC(O)CN3CCN(c4ccccc4)CC3)ccc12` (configuration not stated) showed an Activity (Rattus norvegicus [9]) of 21%, an Activity (Rattus norvegicus [10]) of 24% and an Activity (Rattus norvegicus [11]) of 17%. For the same molecule, the Activity (Rattus norvegicus [13]) was 14.3%.
With `COc1cc(OC)cc(-c2cc(=O)c3ccc(OCC(O)CNC(C)C)cc3o2)c1` (configuration not stated) the Activity (Rattus norvegicus [9]) was 21%, the Activity (Rattus norvegicus [10]) was 17% and the Activity (Rattus norvegicus [11]) was 24%. For the same molecule, the Activity (Rattus norvegicus [13]) was “inactive” and the Activity (Rattus norvegicus [14]) was “inactive”.
Work on `CN(C)C(=N)NC(=N)N` [METFORMIN] yielded an Activity (Rattus norvegicus [9]) of 6.2%, an Activity (Rattus norvegicus [10]) of 4.2% and an Activity (Rattus norvegicus [11]) of 5.9%. The Activity (Rattus norvegicus [12]) was 22.1%, the Activity (Rattus norvegicus [13]) was 24.3% and the Activity (Rattus norvegicus [14]) was 19.4%.
